Target: Amyloid-beta precursor protein (Homo sapiens, UniProt P05067)
Test: Displacement of [125I]IMPY from beta-amyloid plaques in Alzheimer's disease patient brain homogenate
Assay type: tissue-based
How it was run: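 Test compound was added at 10^-5–10^-10 M, serially diluted in PBS containing 0.1% BSA. Nonspecific binding was defined with 600 nM unlabeled IMPY. Incubation was 37 °C for 2 h, followed by GF/B vacuum filtration, PBS washes and γ counting. Ki came from nonlinear regression.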

Amyloid-beta precursor protein, sequence (P05067 whole entry): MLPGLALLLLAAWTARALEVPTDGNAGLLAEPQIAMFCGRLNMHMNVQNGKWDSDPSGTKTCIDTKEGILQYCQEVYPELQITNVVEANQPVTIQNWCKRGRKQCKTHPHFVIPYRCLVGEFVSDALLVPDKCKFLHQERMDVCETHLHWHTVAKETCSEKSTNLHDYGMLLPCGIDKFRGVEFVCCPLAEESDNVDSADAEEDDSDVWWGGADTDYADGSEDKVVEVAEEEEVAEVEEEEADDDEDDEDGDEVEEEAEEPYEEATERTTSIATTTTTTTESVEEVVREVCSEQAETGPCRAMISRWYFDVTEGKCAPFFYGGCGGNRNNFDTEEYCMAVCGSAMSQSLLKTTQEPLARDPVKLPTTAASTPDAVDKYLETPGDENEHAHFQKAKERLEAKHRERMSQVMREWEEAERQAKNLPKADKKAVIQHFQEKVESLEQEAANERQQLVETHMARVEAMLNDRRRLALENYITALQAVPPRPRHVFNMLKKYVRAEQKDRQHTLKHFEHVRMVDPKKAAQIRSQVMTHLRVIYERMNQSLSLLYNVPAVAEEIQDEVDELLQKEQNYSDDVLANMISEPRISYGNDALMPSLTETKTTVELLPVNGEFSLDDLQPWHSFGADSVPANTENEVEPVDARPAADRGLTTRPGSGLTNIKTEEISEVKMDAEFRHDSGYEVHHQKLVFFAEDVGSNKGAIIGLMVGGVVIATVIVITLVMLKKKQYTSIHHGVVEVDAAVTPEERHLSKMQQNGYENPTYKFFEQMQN

Ki [nM]	SMILES
10	Nc1ccc2nc(-c3ccc(F)cc3)sc2c1
4.1	CNc1ccc2nc(-c3ccc(F)cc3)sc2c1

— ChEMBL document CHEMBL1154674, “Synthesis and evaluation of three 18F-labeled aminophenylbenzothiazoles as amyloid imaging agents” (J Med Chem, 2009)
